Laboratory results from ChEMBL document CHEMBL5154639, “Anti-schistosomal activities of quinoxaline-containing compounds: From hit identification to lead optimisation” (Eur J Med Chem, 2021).
pEC50: −log10 of the molar value. Activity calls are given as the source filed them.

Tests used:
[1] = tested on: Schistosoma mansoni; test: Antischistosomal activity against adult stage of Schistosoma mansoni assessed as inhibition of oviposition at 0.0024 to 10 uM measured after 72 hrs; format: functional, organism-based; conditions: dose 0.0095-10 µM, in the assay text read “0.0095 to 10 uM” for “0.0024 to 10 uM”
In short: (§1)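 7-week adult worm pairs, 1–3 pairs per well in duplicate, in DMEM with 10% FCS, L-glutamine and antibiotics, incubated 72 h at 37°C, 5% CO2. Concentrations were 0.78–50 µM in 0.5% DMSO, with some titrations at 0.0095–10 or 0.0095–5 µM. Controls were 0.5% DMSO and praziquantel 10 µM. Motility was measured by digital image analysis, and eggs were collected, formalin-fixed and counted.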

[2] = tested on: Schistosoma japonicum; test: Antischistosomal activity against adult stage of Schistosoma japonicum assessed as inhibition of parasite motility at 100 nM measured after 48 hrs by microscopic method; format: functional, organism-based
In short: (§2)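 Adult males (Egyptian isolate for S. haematobium, hamster-derived; Philippine isolate for S. japonicum, mouse-derived), about 5 per well in Basch 169 medium with antibiotics and 4% FBS, acclimated overnight at 37°C, 5% CO2. Compound added at 100 nM final in DMSO. Shape, density and motility scored by microscope with constrained descriptors at 5, 24, 48 and 72 h. Triplicate, sometimes duplicate.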

[3] = tested on: Schistosoma mansoni; test: Antischistosomal activity against adult stage of Schistosoma mansoni assessed as cessation of worm motility at 6.25 to 12.5 uM measured after 72 hrs; format: functional, organism-based; conditions: dose 6.25-12.5 µM; in short: as §1
[4] = tested on: Schistosoma haematobium; test: Antischistosomal activity against Schistosoma haematobium assessed as inhibition of parasite movement at 100 nM measured after 24 to 72 hrs by microscopic method; format: functional, organism-based; conditions: time 24-72 hrs; in short: as §2
[5] = Selectivity index, ratio of CC50 for human HepG2 cells measured after 72 hrs to EC50 for antischistosomal activity against Schistosoma mansoni Puerto-Rican schistosomula measured after 72 hrs; format: toxicity; conditions: read-out: Ratio CC50/EC50
[6] = Cytotoxicity against human HepG2 cells assessed as reduction in cell viability incubated for 72 hrs by MTT assay; format: toxicity, cell-based
[7] = Selectivity index, ratio of CC50 for human HepG2 cells measured after 72 hrs to EC50 for antischistosomal activity against adult stage of Schistosoma mansoni measured after 72 hrs; format: toxicity; conditions: read-out: Ratio CC50/EC50
[8] = Cytotoxicity against human HepG2 cells assessed as reduction in cell viability incubated for 24 hrs by MTT assay; format: toxicity, cell-based
In short: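 HepG2 seeded at 2×10^4 cells/well, then after 24 h exposed to 1–200 µM (seven concentrations) for 24 h at 37°C. Controls were 1.25% DMSO and 1% Triton X-100. MTT absorbance was read at 570 nm. Triplicates in three experiments; CC50 by non-linear regression of normalized log-dose curves.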

[9] = tested on: Schistosoma mansoni; test: Antischistosomal activity against Schistosoma mansoni Puerto-Rican schistosomula assessed as inhibition of parasite motility measured after 72 hrs; format: functional, organism-based
In short: (§3)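 Mechanically transformed schistosomula, 120 per well, incubated with compound at 37°C, 5% CO2 for 72 h, at single concentrations (10, 50 µM) or two-fold titrations (0.313–10 µM). Controls were auranofin 10 µM and 0.625% DMSO. Motility and phenotype were scored by automated high-content imaging, and EC50 was taken from two or three replicate titrations.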

[10] = tested on: Schistosoma mansoni; test: Antischistosomal activity against adult stage of Schistosoma mansoni assessed as inhibition of parasite motility measured after 72 hrs; format: functional, organism-based; in short: as §1
[11] = tested on: Schistosoma mansoni; test: Antischistosomal activity against Schistosoma mansoni Puerto-Rican schistosomula assessed as phenotypic changes measured after 72 hrs; format: functional, organism-based; in short: as §3
[12] = tested on: Schistosoma mansoni; test: Antischistosomal activity against adult stage of Schistosoma mansoni assessed as cessation of worm motility at 3.15 uM measured after 72 hrs; format: functional; in short: as §1
[13] = tested on: Schistosoma mansoni; test: Antischistosomal activity against adult stage of Schistosoma mansoni assessed as cessation of worm motility at 0.0095 to 10 uM measured after 72 hrs; format: functional, organism-based; conditions: dose 0.0095-10 µM; in short: as §1
[14] = tested on: Schistosoma mansoni; test: Antischistosomal activity against juvenile stage of Schistosoma mansoni assessed as increased granularity with reduced movement at 0.156 uM measured after 72 hrs by PI staining based analysis; format: functional, organism-based
In short: (§4)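 Juvenile worms, 20–25 per well, exposed to 10–0.156 µM for 72 h at 37°C, 5% CO2. Controls were 1.25% DMSO, and PZQ and AUR at 15 µM. Motility and phenotype were scored on an adapted WHO-TDR 0–4 scale. Viability was measured by 15 min staining with 2 µg/ml propidium iodide, imaged, and reported as the percentage of PI-positive worms per well.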

[15] = tested on: Schistosoma mansoni; test: Antischistosomal activity against juvenile stage of Schistosoma mansoni assessed as parasite death at 1.25 to 10 uM measured after 72 hrs by PI staining based analysis; format: functional, organism-based; conditions: dose 1.25-10 µM; in short: as §4
[16] = Genotoxicity against human TK6 cells assessed as […] in micronuclei formation at 0.5 to 2 uM measured after 24 hrs; format: toxicity, cell-based; conditions: tk6, 24 h, dose 0.5-2 µM
In short: (§5)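 TK6 cells, about 2×10^5/ml in RPMI with 10% horse serum, treated 24 h without recovery at 0.5, 2 and 4 µM. Controls were 1% DMSO, MMS 45.4 µM and carbendazim 8.4 µM. Cells were fixed, permeabilized and stained for γH2AX, p53 and DRAQ5, then imaged by flow cytometry. Micronuclei were scored by neural network as %MNi in mononucleated cells. Biomarkers were expressed as fold change, with 1.5-fold as cut-off. Three experiments.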

[17] = Genotoxicity against human TK6 cells assessed as induction of DNA damage by measuring nuclear p53 content at 0.5 to 4 uM measured after 24 hrs; format: toxicity, cell-based; conditions: tk6, 24 h, dose 0.5-4 µM; in short: as §5
[18] = Genotoxicity against human TK6 cells assessed as induction of DNA damage by measuring gammaH2AX level at 0.5 to 4 uM measured after 24 hrs; format: toxicity, cell-based; conditions: tk6, 24 h, dose 0.5-4 µM; in short: as §5
[19] = tested on: TK6; test: Induction of cell cycle arrest in human TK6 cells assessed as accumulation of cells at G2/M phase at 2 to 4 uM; format: toxicity, cell-based; conditions: tk6, 4 µM, dose 2-4 µM
[20] = tested on: TK6; test: Cytotoxicity against human TK6 cells assessed as increase in mitotic arrest at 4 uM measured after 24 hrs; format: toxicity, cell-based; conditions: tk6, 24 h
[21] = Genotoxicity against human TK6 cells assessed as […] in micronuclei formation at 4 uM measured after 24 hrs; format: toxicity, cell-based; conditions: tk6, 24 h; in short: as §5
[22] = Drug uptake in cytoplasm of human TK6 cells by fluorescence based analysis; format: ADME, subcellular
In short: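 Compound autofluorescence was recorded alongside γH2AX and p53 during imaging flow cytometry of TK6 cells treated for 24 h at 0.5–4 µM and fixed with lysis solution.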

[23] = tested on: Schistosoma mansoni; test: Antischistosomal activity against Schistosoma mansoni assessed as parasite death at 10 to 50 uM measured after 48 hrs; format: functional, organism-based; conditions: dose 10-50 µM
In short: (§6)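 Miracidia hatched from eggs by light exposure in artificial river water, then washed in CBSS. Set up in CBSS with compound, usually 0.5, 2, 5, 10 and 50 µM, in duplicate, with 1% DMSO as negative control. After 48 h at 26°C, dead, fully transformed and partially transformed larvae were counted.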

[24] = tested on: Schistosoma mansoni; test: Antischistosomal activity against Schistosoma mansoni assessed as inhibition of miracidial to sporocyst transformation measured after 48 hrs; format: functional, organism-based; conditions: dose 0.5-5 µM, DDE = dose-dependent effect; in short: as §6
[25] = tested on: Schistosoma mansoni; test: Antischistosomal activity against adult stage of Schistosoma mansoni assessed as inhibition of oviposition at 0.0095 to 10 uM measured after 72 hrs; format: functional, organism-based; conditions: dose 0.0095-10 µM; in short: as §1
[26] = tested on: Schistosoma mansoni; test: Antischistosomal activity against Schistosoma mansoni Puerto-Rican schistosomula assessed as inhibition of parasite motility at 50 uM measured after 72 hrs; format: functional, organism-based; in short: as §3
[27] = tested on: Schistosoma japonicum; test: Antischistosomal activity against adult stage of Schistosoma japonicum assessed as parasite death at 100 nM measured after 72 hrs by microscopic method; format: functional, organism-based; in short: as §2
[28] = tested on: Schistosoma japonicum; test: Antischistosomal activity against adult stage of Schistosoma japonicum assessed as inhibition of parasite motility at 100 nM measured after 24 to 72 hrs by microscopic method; format: functional, organism-based; conditions: time 24-72 hrs; in short: as §2
[29] = tested on: Schistosoma mansoni; test: Antischistosomal activity against adult stage of Schistosoma mansoni assessed as inhibition of in vitro laid eggs production at 12.5 uM measured after 72 hrs; format: functional, organism-based; in short: as §1
[30] = tested on: Schistosoma mansoni; test: Antischistosomal activity against adult stage of Schistosoma mansoni assessed as absence of body/gut movement, plate detachment and severe damage to the tegument at 25 to 50 uM measured after 72 hrs; format: functional, organism-based; conditions: dose 25-50 µM; in short: as §1

For `O=[N+]([O-])c1ccc2nc(Nc3cc(F)cc(C(F)(F)F)c3)c(Nc3cc(F)cc(C(F)(F)F)c3)nc2c1`, which Activity [1] is on record?
The Activity was “Active”.

Which Activity [2] does the source give for `O=[N+]([O-])c1ccc2nc(Nc3ccc(Cl)cc3)c(Nc3ccc(Cl)cc3)nc2c1` here?
The Activity was “Active”.

With `COC(=O)c1ccc(Nc2nc3ccc([N+](=O)[O-])cc3nc2Nc2ccc(C(=O)OC)cc2)cc1` as the molecule, how does the Activity [3] read?
Its Activity is “Active”.

For `O=[N+]([O-])c1ccc2nc(Nc3cccc(C(F)(F)F)c3)c(Nc3cccc(C(F)(F)F)c3)nc2c1`, which Activity [2] is on record?
The Activity was “Active”.

And the Activity [4]?
Its Activity is “Active”.

Which results are given for `Brc1ccc(Nc2nc3ccccc3nc2Nc2ccc(Br)cc2)cc1`?
selectivity ratio at 72 h [5]: 1.9; CC50 at 72 h [6]: 4.64 µM; selectivity ratio at 72 h [7]: 28.6; CC50 at 24 h [8]: 7.12 µM; pEC50 [9]: 5.92; pEC50 [10]: 6.79; pEC50 [11]: 5.44

For `FC(F)(F)c1cccc(Nc2nc3ccccc3nc2Nc2cccc(C(F)(F)F)c2)c1`, which Activity [3] is on record?
Its Activity is “Active”.

What about the Activity [12] of the same molecule?
The Activity was 100%.

Which Activity [13] does the source give for `O=[N+]([O-])c1ccc2nc(Nc3ccc(Cl)c(Cl)c3)c(Nc3ccc(Cl)c(Cl)c3)nc2c1` here?
The Activity was “Active”.

What about the Activity [14] of the same molecule?
Its Activity is “Active”.

And the Activity [15]?
Its Activity is “Active”.

What about the Activity [16] of the same molecule?
The Activity was “Non-Toxic”.

And the Activity [17]?
Its Activity is “Non-Toxic”.

What about the Activity [18] of the same molecule?
Its Activity is “Non-Toxic”.

What about the Activity [3] of the same molecule?
The Activity was “Active”.

And the Activity [19]?
The Activity was “Toxic”.

And the Activity [2]?
The Activity was “Active”.

And the Activity [1]?
Its Activity is “Active”.

And the Activity [20]?
Its Activity is “Toxic”.

And the Activity [21]?
The Activity was “Toxic”.

And the Drug uptake [22]?
The Drug uptake was “Active”.

And the Activity [23]?
Its Activity is “Active”.

And the Activity [24]?
The Activity was “Dde”.

And the Activity [25]?
The Activity was “Active”.

What does the source list for `O=C(C1CCCCC1)N1CC(=O)N2CCc3ccccc3C2C1` (stereo not drawn)?
Activity [13]: Active; Activity [1]: Active; Activity [25]: Active

With `Clc1ccc(Nc2nc3ccc(N4CCCC4)cc3nc2Nc2ccc(Cl)c(Cl)c2)cc1Cl` as the molecule, how does the Activity [26] read?
The Activity was “Active”.

Which Activity [3] does the source give for `Cc1ccc(Nc2nc3ccccc3nc2Nc2ccc(C)c(C)c2)cc1C` here?
The Activity was “Active”.

What does the source list for `O=[N+]([O-])c1ccc2nc(Nc3cc(C(F)(F)F)ccc3F)c(Nc3cc(C(F)(F)F)ccc3F)nc2c1`?
Activity [27]: Active; Activity [28]: Active; Activity [1]: Active; Activity [4]: Active

For `Cc1cccc(Nc2nc3ccc([N+](=O)[O-])cc3nc2Nc2cccc(C)c2)c1`, which Activity [3] is on record?
Its Activity is “Active”.

With `O=[N+]([O-])c1ccc2nc(Nc3cccc(Cl)c3)c(Nc3cccc(Cl)c3)nc2c1` as the molecule, how does the Activity [2] read?
Its Activity is “Active”.

Which Activity [27] does the source give for `O=[N+]([O-])c1ccc2nc(Nc3ccc(C(F)(F)F)cc3)c(Nc3ccc(C(F)(F)F)cc3)nc2c1` here?
Its Activity is “Active”.

And the Activity [28]?
The Activity was “Active”.

And the Activity [4]?
Its Activity is “Active”.

For `c1ccc(/N=c2\sc3ccccc3s\c2=N\c2ccccc2)cc1`, which Activity [29] is on record?
The Activity was “Active”.

What about the Activity [30] of the same molecule?
Its Activity is “Active”.

What does the source list for `O=[N+]([O-])c1ccc2nc(Nc3ccccc3)c(Nc3ccccc3)nc2c1`?
Activity [3]: Active; Activity [12]: 100%
